Test results as given in paper PMC5084670 (Cancer Science, 2016).

Columns and labels:
[1] = cited from earlier work
[2] = cited from earlier work; remark: listed apart in the source
[3] = test system: primary human muscle cells; details: cited from earlier work
[4] = test system: murine model of MB with deletion of PTCH1; details: cited from earlier work
[5] = test system: advanced solid tumors; assay: Tumor response by RECIST version 1.0; type: in vivo, human
Procedure, shortened: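 Daily oral test compound was given in 28-day cycles to adults with advanced solid tumors who had measurable or evaluable disease. Investigators judged tumor response from CT or MRI scans according to RECIST version 1.0.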

[6] = Pharmacokinetics of sonidegib in plasma; type: in vivo, human; details: for Exposure accumulation as the AUC ratio / AUC accumulation: cycle 1 day 15; for AUC(0-t) / Tmax / Cmax: human, plasma, oral; for Tmax: T max; for Cmax: C max
[7] = test system: GLI1; assay: GLI1 expression in normal skin samples by RT-PCR; type: in vivo, human
Procedure, shortened: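 Adult Asian patients with advanced solid tumors took oral test compound once daily in 28-day cycles after a 7-day single-dose run-in. Normal skin was sampled before treatment, at the end of cycle 1, and within 14 days after the last dose. RNA was extracted and analysed by RT-PCR to estimate GLI1 expression as a marker of Hh pathway activation.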

[8] = patients from Europe and the USA, CLDE225X2101 study

In the case of Cc1c(C(=O)Nc2ccc(N3C[C@@H](C)O[C@@H](C)C3)nc2)cccc1-c1ccc(OC(F)(F)F)cc1 [Sonidegib], the “Rhabdomyolysis, patients” value ([1]; CLDE225X2101 study) is given as “three”, the “Half-life (t 1/2)” value ([1]; as reported in non-Asian patients) is given as ~ 28 days and the AUClast ([1]; cycle 1 day 15, 400 mg, non-Asian patients (CLDE225X2101)) is given as 8806 ng·h/mL. For the same molecule, the “Maximum tolerated dose (MTD), once daily” value [1, 8] was 800 mg q.d, the “Maximum tolerated dose (MTD), twice daily” value [1, 8] was 250 mg b.i.d and the “Commonly reported AE: alopecia” value [2] was 63%. The “Commonly reported AE: asthenia” value [2] was 36%, the “Commonly reported AE: dysgeusia” value [2] was 70% and the “Commonly reported AE: weight loss” value [2] was 46%. The “Effect on muscle cells” value [3] was “induce muscle contraction and muscle fiber twitching”, the Antitumor activity [4] was “antitumor activity” and the “Stable disease (SD), number of patients” value ([5]; group 1, 400 mg) was 4 patients. The “Stable disease (SD), number of patients” value ([5]; group 1, 600 mg) was 1 patients, the “Progressive disease, patients” value ([5]; group 1, 15 patients) was 71% and the “Stable disease (SD), patients” value ([5]; group 1, five patients) was 24%. For the same molecule, the “Complete response or partial response” value ([5]; group 1 and group 2) was “Neither complete response nor partial response was observed”, the “Stable disease (SD), number of patients” value ([5]; group 2, 600 mg) was “three” and the “Best overall response SD, patients” value ([5]; group 2, 10 patients) was 42%. The “Progressive disease, patients” value ([5]; group 2, nine patients) was 38%, the Steady state ([6]; both groups) was “not achieved within cycle 1” and the “Plasma concentration at 168 h after a single dose” value ([6]; both groups at every dose) was “detected”. For the same molecule, the “Exposure accumulation as the AUC ratio” value ([6]; group 1, 400 mg) was 4.9 fold, the “Accumulation in trough levels” value ([6]; group 1, 400 mg, cycle 2 day 1 vs 24-h post-dose concentration in run-in) was 12.4 fold and the “Accumulation in trough levels” value ([6]; group 1, 400 mg, cycle 2 day 22 vs 24-h post-dose concentration in run-in) was 19.6 fold. For the same molecule, the “Exposure accumulation as the AUC ratio” value ([6]; group 1, 600 mg) was 4.6 fold, the “Accumulation in trough levels” value ([6]; group 1, 600 mg, cycle 2 day 1 vs 24-h post-dose concentration in run-in) was 14.3 fold and the “Accumulation in trough levels” value ([6]; group 1, 600 mg, cycle 2 day 22 vs 24-h post-dose concentration in run-in) was 19.9 fold. For the same molecule, the AUC accumulation ([6]; group 2, 400 mg) was “approximately 4.3 fold”, the Trough accumulation ([6]; group 2, 400 mg, cycle 2 day 1) was 13.9 fold and the Trough accumulation ([6]; group 2, 400 mg, cycle 2 day 22) was 16.3 fold. The AUC accumulation ([6]; group 2, 600 mg) was about 4.2 fold, the Trough accumulation ([6]; group 2, 600 mg, cycle 2 day 1) was 12.3 fold and the Trough accumulation ([6]; group 2, 600 mg, cycle 2 day 22) was 13.8 fold. The AUC accumulation ([6]; group 2, 800 mg) was about 6.0 fold, the AUC(0-t) ([6]; 400 mg q.d., AUClast, cycle 1, day 15 (last sampling 24 h), group 2, 400 mg q.d., n = 9, geometric mean (% CV)) was 12300 ng·h/mL and the AUC(0-t) ([6]; 400 mg, AUC0–24, pharmacokinetic run-in (single dose), group 1, 400 mg, n = 12, geometric mean (% CV)) was 2010 ng·h/mL. The AUC(0-t) ([6]; 400 mg, AUC0–24, pharmacokinetic run-in (single dose), group 2, 400 mg, n = 12, geometric mean (% CV)) was 2890 ng·h/mL, the Tmax ([6]; 400 mg, cycle 1, day 15, group 1, 400 mg q.d., n = 12, median) was 2 h and the Tmax ([6]; 400 mg, pharmacokinetic run-in (single dose), group 1, 400 mg, n = 12, median) was 3 h. The Tmax ([6]; 400 mg, pharmacokinetic run-in (single dose), group 2, 400 mg, n = 12, median) was 3 h, the AUC(0-t) ([6]; 600 mg, AUC0–24, pharmacokinetic run-in (single dose), group 1, 600 mg, n = 9, geometric mean (% CV)) was 3330 ng·h/mL and the AUC(0-t) ([6]; 600 mg, AUC0–24, pharmacokinetic run-in (single dose), group 2, 600 mg, n = 8, geometric mean (% CV)) was 3420 ng·h/mL. The Cmax ([6]; 600 mg, cycle 1, day 15, group 1, 600 mg q.d., n = 8, geometric mean (% CV)) was 1010 ng/mL, the Tmax ([6]; 600 mg, cycle 1, day 15, group 1, 600 mg q.d., n = 8, median) was 2 h and the Tmax ([6]; 600 mg, cycle 1, day 15, group 2, 600 mg q.d., n = 5, median) was 4 h. It also gave a Tmax ([6]; 600 mg, pharmacokinetic run-in (single dose), group 1, 600 mg, n = 9, median) of 2 h, a Tmax ([6]; 600 mg, pharmacokinetic run-in (single dose), group 2, 600 mg, n = 8, median) of 3 h and an AUC(0-t) ([6]; 800 mg, AUC0–24, pharmacokinetic run-in (single dose), group 2, 800 mg, n = 4, geometric mean (% CV)) of 3650 ng·h/mL. For the same molecule, the Cmax ([6]; 800 mg, cycle 1, day 15, group 2, 800 mg q.d., n = 2, geometric mean (% CV)) was 1230 ng/mL, the Tmax ([6]; 800 mg, pharmacokinetic run-in (single dose), group 2, 800 mg, n = 4, median) was 2 h and the Tmax ([6]; after a single dose in run-in period and repeated dosing in cycle 1 day 15, both groups) was 2 to 4 h. For the same molecule, the “Inhibition in GLI1 (normal skin, end of cycle 1 vs before treatment)” value ([7]; group 1, 400 mg, four patients) was 32–88%, the “Inhibition in GLI1 (normal skin, end of cycle 1 vs before treatment)” value ([7]; group 1, 600 mg, nine patients) was 73–96% and the “Inhibition in GLI1 (normal skin, end of cycle 1 vs before treatment)” value ([7]; group 2, 400 mg, six patients) was 6.8–95%. For the same molecule, the “Inhibition in GLI1 (normal skin, end of cycle 1 vs before treatment)” value ([7]; group 2, 600 mg, two patients) was 53–83% and the “GLI1 expression in normal skin samples” value ([7]; paired samples from 22 patients, all except one patient) was “decreased GLI1 expression”.
